Compound activity as filed in PubChem.
TAAR1 antag: human TAAR1 antagonism; 1.5% of 360,000 active; CHO RD-HGA16 TAAR1, Fluo-8 calcium fluorescence, antagonist; inhibition, % at 3 µM;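 active means inhibition above a per-plate cutoff, the mean inhibition of test compounds on that plate plus 3 SD, cut at about 49% in these data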
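Test system – hTAAR1-expressing CHO RD-HGA16 cells, Gα16-coupled · Reagent – β-PEA at EC80 concentration, post-compound challenge · Compound dosing – 3 µM, single point · Timing – 140 s kinetic read after compound, 140 s after agonist · Detection – Fluo-8 intracellular calcium dye fluorescence, real-time kinetic reads · Control set – DMSO and EC80 PEA controls · Repeats – n of 1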
TAAR1 agonist: agonists of human TAAR1 | CHO RD-HGA16 TAAR1, Fluo-8 calcium fluorescence; vehicle wells 0%, saturating PEA agonist 100% | 0.99% of 360,000 active | Q96RJ0 | AID 624467 | activation, % at 3 µM;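 active means activation above the mean activation of all test compounds in the run plus 3 SD, cut at about 38% in these data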
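System: CHO-derived RD-HGA16 cells with stable Gα16 and human TAAR1. Times: 17-24 h plating, Fluo-8 75 min 37 °C, 30 min RT. Measured by: calcium-sensitive Fluo-8 signal, excitation 470-495, emission 515-575 nm. Read-out basis: % activation relative to PEA EC100 response. Control set: DMSO and PEA EC100. Repeats: no replicates (n 1).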
OXTR ag: activates the human oxytocin receptor. 0.32% of 320,000 active. activation, % at 3 µM. CHO-OTR cells, Fluo-8 calcium fluorescence; normalized: DMSO 0%, oxytocin 100%. AID 2435. P30559;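 active means activation above the mean of all tested compounds plus 3 SD, cutoff set per screening run, cut at about 20% in these data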;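 further: peak over basal fluorescence ratio from a 100 s FLIPR kinetic read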
OXTR potentiate: potentiates the human oxytocin receptor response; activation, % at 3 µM; CHO-OTR cells, Fluo-8 calcium fluorescence, potentiator mode; 0% = oxytocin EC15, 100% = EC100; 0.061% of 320,000 active; P30559;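 active means activation above that plate's cutoff, the mean activation of tested compounds plus 3 SD, cut at about 6.6% in these data, passing the limit was not always enough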
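Material: CHO-OTR cells, human receptor; compound dosing: single dose, 3.0 µM nominal final compound concentration; schedule: 6 min compound pre-incubation at room temperature, 100 s kinetic read; measured by: kinetic Fluo-8 calcium fluorescence; read-out basis: % activation vs EC15 and EC100 oxytocin; controls: EC15 oxytocin alone as 0%, 75 nM oxytocin as 100%; replicates: singlicate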
V1aR counter: activates human V1a receptor in oxytocin agonist counter-screen | P37288 | CHO-V1R cells, Fluo-8 calcium fluorescence, agonist mode; 0% DMSO, 100% 3 nM vasopressin | activation, % at 3 µM | 0.25% of 320,000 active | AID 2797;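 active means activation above the mean activation of all tested compounds plus 3 SD, per screening run, cut at about 20% in these data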;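 further: signal is peak over basal fluorescence ratio across a 100 second FLIPR read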
Target sequence (P37288 whole entry, looked up): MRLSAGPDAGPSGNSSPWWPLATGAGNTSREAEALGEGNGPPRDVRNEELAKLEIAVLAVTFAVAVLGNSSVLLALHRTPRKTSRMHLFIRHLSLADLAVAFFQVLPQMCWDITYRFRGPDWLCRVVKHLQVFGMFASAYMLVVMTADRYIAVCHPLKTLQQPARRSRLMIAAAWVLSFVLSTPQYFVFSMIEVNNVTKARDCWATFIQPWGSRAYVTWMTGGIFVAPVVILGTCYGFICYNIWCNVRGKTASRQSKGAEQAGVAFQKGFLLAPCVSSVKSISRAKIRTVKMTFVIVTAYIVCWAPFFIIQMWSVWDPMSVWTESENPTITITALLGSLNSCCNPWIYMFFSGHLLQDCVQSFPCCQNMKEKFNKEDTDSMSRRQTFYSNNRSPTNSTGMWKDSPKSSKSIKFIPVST
Numbers stand for hits; - = inactive; . = no result shown. The list is not random: actives were taken first. Their share in the collection is about 2.3%.

SMILES | TAAR1 antag | TAAR1 agonist | OXTR ag | OXTR potentiate | V1aR counter
COc1cccc(N2CCN(CC(=O)C34CC5CC(CC(C5)C3)C4)CC2)c1 | - | - | - | - | -
O=C(CCn1c(=O)c2cccn2c2cccnc21)NCCCN1CCN(c2ccc(F)cc2)CC1 | - | - | . | . | .
COc1ccc(CNC(=O)C2CCN(c3cc(C(=O)Nc4cccc(OC)c4)ccn3)CC2)cc1 | 49.4 | - | - | - | -
CC(=O)Nc1ccc(C(=O)OCC(=O)N(c2ccccc2)C2CCCCC2)cc1 | 49.8 | - | - | - | -
CS(=O)(=O)Nc1cccc(NC(=O)c2cccc3c(-c4ccc(F)c(F)c4)coc23)c1 | 64.2 | - | . | . | .
O=C(NNC(=O)c1ccc(S(=O)(=O)N2CCCCC2)cc1)c1ccc(F)cc1 | - | - | - | - | -
O=C(N/N=C/c1cccc(OC(=O)c2cccc(Br)c2)c1)c1cccnc1 | 58 | - | . | . | .
CN(C(=O)CSc1ncnc2sccc12)C1CCCCC1 | - | - | - | - | -
COC(=O)[C@@]1(Sc2ccc(C)cc2)CC(=O)N(c2ccc3c(ccn3C)c2)[C@@H]1c1ccccc1 | 55 | - | . | . | .
c1ccc(Nc2nc(NCC3CCCO3)c3ccccc3n2)cc1 (stereo not drawn) | - | 52 | - | - | -
CCOC(=O)Cc1csc(NC(=O)CSc2ncnc3c2cnn3-c2ccccc2Cl)n1 | 62 | - | . | . | .
CCOC(=O)CSc1nc2ccc(NC(=O)CSc3nnnn3Cc3ccccc3)cc2s1 | 53 | - | - | - | -
CN1CCCC(n2nc(Cc3ccc(Cl)cc3)c3ccccc3c2=O)CC1 (stereo not drawn) | - | - | - | - | -
COc1ccccc1C(=O)NCC(=O)N/N=C/c1cc(Br)ccc1OCc1ccccc1 | 49 | - | - | - | -
COc1ccc(NC(=O)c2cn(-c3ccccc3)nc2-c2ccncc2)cc1 | - | - | - | - | -
C[C@@H](O)CNC(=O)c1[nH]cnc1C(=O)Nc1ccc(CNC(=O)OC(C)(C)C)cc1 | 49.1 | - | . | . | .
CC(C)Oc1ccc(CNC(=O)CCC(=O)N2CCSc3ccccc32)cc1 | - | - | - | - | -
CC1=CC=CN2C1=NC(=O)CC2(C)C(=O)N(CC(=O)NC1CCCC1)c1cc(C)cc(C)c1 (stereo not drawn) | - | - | - | - | -
COCC(C)NC(=O)CSc1nc2ccccc2c(=O)n1CCc1ccc(S(N)(=O)=O)cc1 (stereo not drawn) | 54 | - | - | - | -
CCO[C@@H]1OC(C(=O)N2CCN(Cc3ccccc3)CC2)=C[C@H](c2ccc(Br)cc2)[C@H]1CCCO | 49 | - | - | - | -
CCOC(=O)Nc1ccc2nc(-c3cscn3)[nH]c2c1 | - | - | . | . | .
COc1ccc(COc2ccccc2C(=O)NCc2ccccc2)cc1F | 71 | - | - | - | -
O=C(NCCN1C(=O)S/C(=C\c2ccc(Cl)cc2)C1=O)c1ccc(F)c(S(=O)(=O)N2CCOCC2)c1 | - | - | - | - | -
CNC(=O)c1ccccc1NC(=O)c1cccc(S(=O)(=O)N2CCC(C)CC2)c1 | - | - | - | - | -
CCOC(=O)C1=C(COC(=O)CSc2ccc(Br)cc2)NC(=O)NC1C (stereo not drawn) | - | - | - | - | -
SMILES | TAAR1 antag | TAAR1 agonist | OXTR ag | OXTR potentiate | V1aR counter
Cc1ccc(SCCNC(=S)Nc2cc(C)cc(C)c2)cc1 | 65.0 | - | - | - | -
CCN=C(NCC)SC1CC(=O)N(c2cccc(OC)c2)C1=O (stereo not drawn) | 54.9 | - | - | - | -
O=C(O)c1ccc(COc2ccc(CO)cc2Cl)cc1 | - | - | - | - | -
Cc1ccc(Cn2c(=N)n(CC(O)COc3ccccc3)c3ccccc32)cc1 (stereo not drawn) | - | - | 28 | - | 28
COC(=O)c1cc(OC)c(OC)cc1NC(=S)NC(=O)c1ccco1 | - | - | - | - | -
COC(=O)C1=C(C)N(C)C(=NCc2cc(OC)c(OC)c(OC)c2)NC1c1cccc(F)c1 (stereo not drawn) | - | - | . | . | .
C=CCn1cnc2c(c1=O)c1nc3ccccc3nc1n2/N=C/c1cc(OC)c(OC)c(OC)c1 | - | - | - | - | -
O=C1COc2ccc(C(=O)COC(=O)c3ccc(F)cc3Cl)cc2N1 | 57 | - | - | - | -
COc1cc(/C=C(\C#N)c2nc3ccccc3n2C)cc(OC)c1O | - | - | 26 | - | 29
